Assay outcomes from PubChem.
Only a selection was taken, and hits are over-represented in it overall.
E-sel inducer: induces E-selectin expression in human endothelial cells | activation, % at 7.58 µM | 260,000 tested, 0.37% active | P16581 | HUVEC E-selectin immunofluorescence imaging; normalized: neutral wells 0, TNF-alpha wells 100;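 active means mean E-selectin-positive cell signal at least 10% of the positive control, reached in at least 60% of replicates, without over 20% cell loss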
Target sequence (P16581 whole entry, looked up): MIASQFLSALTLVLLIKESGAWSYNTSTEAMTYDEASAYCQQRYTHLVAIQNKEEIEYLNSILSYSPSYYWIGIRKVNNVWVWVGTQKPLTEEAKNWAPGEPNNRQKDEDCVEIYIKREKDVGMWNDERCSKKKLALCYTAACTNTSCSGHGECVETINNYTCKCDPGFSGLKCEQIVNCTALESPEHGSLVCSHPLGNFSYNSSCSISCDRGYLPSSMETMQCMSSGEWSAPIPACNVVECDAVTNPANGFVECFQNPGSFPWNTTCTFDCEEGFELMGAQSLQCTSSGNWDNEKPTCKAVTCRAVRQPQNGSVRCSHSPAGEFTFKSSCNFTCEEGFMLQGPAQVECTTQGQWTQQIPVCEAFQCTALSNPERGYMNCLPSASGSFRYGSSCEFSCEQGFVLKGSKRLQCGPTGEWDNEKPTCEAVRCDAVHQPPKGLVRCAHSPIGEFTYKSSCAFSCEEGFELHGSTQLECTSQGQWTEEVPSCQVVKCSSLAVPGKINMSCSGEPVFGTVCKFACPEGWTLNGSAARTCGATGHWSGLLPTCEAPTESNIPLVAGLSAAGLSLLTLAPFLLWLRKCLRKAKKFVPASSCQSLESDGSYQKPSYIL
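Material: HUVEC primary endothelial cells; Amount: 3,000 cells per well; Dosing: single concentration; Medium: EGM-2 growth medium on 0.1% gelatin-coated wells; Read-out basis: percent E-selectin-positive cells; Signal: immunofluorescence imaging; Control set: TNF-alpha, DMSO.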
XiGFP reactiv: reactivates the inactive X chromosome in mouse fibroblasts. activation, % at 7.58 µM. AID 743238. XiGFP mouse fibroblasts, % GFP-positive cells imaging, 3 d; cells co-treated with 5-aza-dC sensitizer; scaled so ellipticine positive control = 100%. 360,000 tested, 0.055% active;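 active means mean normalized replicate activation at least 10% and every replicate at or above 10%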
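System: XiGFP fibroblasts, SV40-immortalized. Medium: DMEM plus 5-aza-dC sensitizer. Doses: single point. Timing: 3 d treatment, 15 min room-temperature fixation. Control set: ellipticine 6 µM.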
Numbers stand for hits; – = inactive; ? = inconclusive; · = not tested or not shown.

SMILES | E-sel inducer | XiGFP reactiv
COc1cccc2c1C(=O)c1c(O)c3c(c(O)c1C2=O)C[C@@](O)(C(=O)CO)C[C@@H]3OC1CC(N)C(O)C(C)O1 (some centres undefined) | ? | –
COc1cccc(CNC(=O)C[C@@H]2C=C[C@@H](NS(=O)(=O)c3ccccc3OC)[C@@H](CO)O2)c1 | – | –
C[C@]12CCC(=O)CC1CCC1C2CC[C@@]2(C)C1CC[C@@]21CCO1 (some centres undefined) | 50 | –
O=C(NN=Cc1ccc(N2CCOCC2)s1)c1ccc([N+](=O)[O-])cc1 | – | –
COCC#Cc1ccc2c(c1)O[C@@H](CN(C)Cc1ccccc1)[C@H](C)CN([C@@H](C)CO)S2(=O)=O | – | –
Cc1noc(C)c1NC(=O)Nc1cccc2c1O[C@@H](CN(C)C(=O)Nc1ccc(C(F)(F)F)cc1)[C@H](C)CN([C@@H](C)CO)C2=O | – | –
CCC(C)NC(=O)CSc1nc2c(sc(=S)n2-c2cc(Cl)ccc2OC)c(=O)[nH]1 (centres undefined) | – | –
C[C@H]1CN([C@@H](C)CO)C(=O)c2cc(NC(=O)CCN3CCOCC3)ccc2O[C@H]1CN(C)Cc1ccc(C(=O)O)cc1 | · | –
CC(C)NC(=O)N[C@@H]1C=C[C@@H](CC(=O)O)O[C@@H]1CO | – | –
O=C1NC(=O)C2(COC(c3cccc([N+](=O)[O-])c3)OC2)S1 (centres undefined) | 533 | –
C[C@H]1CN([C@@H](C)CO)C(=O)c2cc(NS(=O)(=O)c3ccc(F)cc3)ccc2O[C@@H]1CN(C)C(=O)Nc1cccc2ccccc12 | – | –
Brc1ccc2oc(-c3ccn[nH]3)cc2c1 | 74 | –
CC(=O)c1cccc(NC(=O)C2=CN3CCS(=O)(=O)N=C3C=C2)c1 | 75 | –
C[C@@H]1CN([C@H](C)CO)C(=O)Cc2cc(NS(=O)(=O)c3ccc(F)cc3)ccc2O[C@H]1CN(C)S(=O)(=O)c1ccc(Cl)cc1 | 29 | –
CC(=O)N1CC23C=CC(CC2CC12CCCCCC2)O3 (centres undefined) | 35 | –
CC1C=NC(S(=O)(=O)N2CC[C@@H]3[C@H](CO)N(C)c4ccc(-c5ccccc5F)cc4[C@@H]32)=N1 (some centres undefined) | – | –
CC(=O)c1ccc(N2CCN(c3ncccn3)CC2)c([N+](=O)[O-])c1 | – | –
C[C@@H]1CN([C@@H](C)CO)C(=O)c2cc(NC(=O)Nc3ccc(C(F)(F)F)cc3)ccc2O[C@H]1CN(C)S(=O)(=O)c1ccccc1 | 78.5 | –
COc1cccc(S(=O)(=O)N[C@H]2CC[C@@H](CCn3cc(-c4ccccc4OC)nn3)O[C@H]2CO)c1 | – | –
CC(C)NC(=O)Nc1ccc2c(c1)CC(=O)N([C@H](C)CO)C[C@@H](C)[C@H](CN(C)Cc1ccc(Oc3ccccc3)cc1)O2 | 45 | –
C[C@H]1CN([C@@H](C)CO)C(=O)c2cc(NS(C)(=O)=O)ccc2O[C@H]1CN(C)C(=O)Nc1ccccc1 | – | –
COc1ccc(NC(=O)NC2(C(=O)N3CCN4CCCC4C3)CCCCC2)cc1 (centres undefined) | – | –
C[C@@H]1CN([C@H](C)CO)C(=O)c2cc(-c3cccc(F)c3)cnc2O[C@@H]1CN(C)S(=O)(=O)c1cccc(F)c1 | – | –
C[C@@H]1CN([C@@H](C)CO)C(=O)c2cccc(NS(=O)(=O)c3ccc(Cl)cc3)c2O[C@H]1CN(C)C(=O)Nc1ccccc1 | – | –
C[C@H](CO)N1C[C@H](C)[C@@H](CN(C)S(C)(=O)=O)Oc2ccc(NC(=O)c3ccncc3)cc2CC1=O | – | –
SMILES | E-sel inducer | XiGFP reactiv
CCC(=O)Nc1ccc2c(c1)C(=O)N(C)C[C@H](OC)[C@H](C)CN(Cc1cncnc1)[C@H](C)CO2 | – | –
O=S(=O)(c1ccc(F)cc1)N1CCCN(c2nccc(C(F)(F)F)n2)CC1 | 30 | –
C[C@@H]1CN([C@@H](C)CO)C(=O)Cc2cc(NS(C)(=O)=O)ccc2O[C@H]1CN(C)Cc1ccncc1 | 440 | –
C[C@H]1CN([C@@H](C)CO)C(=O)Cc2cc(NS(C)(=O)=O)ccc2O[C@H]1CN(C)S(=O)(=O)c1cn(C)cn1 | ? | –
C[C@H](CO)N1C[C@H](C)[C@@H](CN(C)S(=O)(=O)c2cn(C)cn2)Oc2ccc(NS(=O)(=O)c3ccc(F)cc3)cc2C1=O | – | –
CC(=O)C1=C(C)Nc2ncnn2C1c1ccc(O)cc1 (centres undefined) | 44 | –
N#Cc1c(-c2ccccc2F)cc(C2CC2)nc1SCC(=O)c1cccs1 | · | 60
C[C@H](CO)N1C[C@H](C)[C@H](CN(C)C(=O)Nc2ccccc2)Oc2ccc(NS(C)(=O)=O)cc2C1=O | 74 | –
C[C@H](CO)N1C[C@H](C)[C@@H](CN(C)C(=O)Nc2ccc(C(F)(F)F)cc2)Oc2ccc(NC(=O)Cn3cnnn3)cc2CC1=O | – | –
Cc1ccc2c(c1)c1c(n2CC(O)CN2CCCCCC2)CCCC1 (centres undefined) | – | –
COc1ccccc1/C=C/C(=O)OCCCN(C)C | · | 71
CCN(CC)c1ccc(/C=N/NC(=O)Cc2ccc(OC)c(OC)c2)cc1 | 36 | –
COc1ccc(NC(=O)Nc2cccc3c2O[C@H](CN(C)CC2CCCCC2)[C@@H](C)CN([C@H](C)CO)C3=O)cc1 | – | –
CC(C)NC(=O)Nc1ccc2c(c1)C(=O)N([C@@H](C)CO)C[C@H](C)[C@@H](CN(C)C(=O)Nc1ccccc1)OCCCC[C@H](C)O2 | · | –
COC1=CC(=O)c2c(ccc3ncnc(N)c23)C1=O | · | 18.9
C[C@H](CO)N1C[C@H](C)[C@H](CN(C)Cc2ccc(Oc3ccccc3)cc2)Oc2c(NS(C)(=O)=O)cccc2C1=O | 30.8 | –
Cc1ccc(CNS(=O)(=O)c2ccc3c(c2)C(C)(C)C(=O)N3C)cc1 | – | –
Cc1noc(C)c1S(=O)(=O)Nc1ccc2c(c1)CC(=O)N([C@@H](C)CO)C[C@@H](C)[C@H](CN(C)Cc1ccc(-c3ccccc3)cc1)O2 | – | –
C[C@@H]1CN([C@@H](C)CO)C(=O)c2cccc(NS(=O)(=O)c3ccc(Cl)cc3)c2O[C@@H]1CN(C)C(=O)Nc1ccc(C(F)(F)F)cc1 | – | –
Cc1ccc(-c2nc(CS(=O)CC(=O)NCCCN3CC(C)CC(C)C3)c(C)o2)cc1 (centres undefined) | – | 22
O=C(Nc1cc(C(F)(F)F)cc(C(F)(F)F)c1)Nc1cnn(-c2ccc([N+](=O)[O-])cc2)c1C(F)(F)F | 74 | –
Cc1noc(C)c1S(=O)(=O)N(C)C[C@H]1Oc2ccc(NC(=O)Nc3ccc(C(F)(F)F)cc3)cc2C(=O)N([C@H](C)CO)C[C@@H]1C | · | –
C[C@H]1CN([C@@H](C)CO)S(=O)(=O)c2ccc(C#Cc3ccccc3)cc2O[C@H]1CN(C)C(=O)Cc1ccccn1 | – | –
C[C@@H](NC(=O)C[C@@H]1CC[C@@H](NC(=O)C2CCC2)[C@@H](CO)O1)c1ccccc1 | – | –
Cc1ccc(S(=O)(=O)N2CCN(C(=O)c3ccccc3OCc3c(C)noc3C)CC2)cc1 | – | –
Cc1noc(C)c1NC(=O)Nc1ccc2c(c1)C(=O)N([C@H](C)CO)C[C@H](C)[C@@H](CN(C)Cc1ccccc1)OCCCC[C@H](C)O2 | – | –
O=C1c2cccc3c([N+](=O)[O-])ccc(c23)C(=O)N1Cc1cccnc1 | – | 20
C[C@H]1CN([C@@H](C)CO)C(=O)c2cccc(NC(=O)Nc3cccc4ccccc34)c2O[C@H]1CN(C)Cc1ccc(C(=O)Nc2ccccc2N)cc1 | – | –
